We go through three molecules from ChEMBL document CHEMBL1177691, “Antineoplastic agents 582. Part 1: Isolation and structure of a cyclobutane-type sesquiterpene cancer cell growth inhibitor from Coprinus cinereus (Coprinaceae)” (2010).

For one assay, the system named is Candida albicans. The assay is described as follows: Antimicrobial activity against Candida albicans ATCC 90028 at 64 ug/ml by broth microdilution assay. The assay is classed as functional, organism-based. The procedure, abridged:
(§1)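 Broth microdilution susceptibility testing following NCCLS approved standards: M27-A (yeast method) and M7-A4. Each compound was tested at a single concentration of 64 μg/ml for growth inhibition of the listed strains: S. maltophilia ATCC 13637, M. luteus Presque Isle 456, S. aureus ATCC 29213, E. coli ATCC 25922, E. cloacae ATCC 13047, E. faecalis ATCC 29212, C. albicans ATCC 90028 and C. neoformans ATCC 90112.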

The subject of the next assay is Staphylococcus aureus. The assay is described as follows: Antimicrobial activity against Staphylococcus aureus ATCC 29213 at 64 ug/ml by broth microdilution assay. The assay is classed as functional, organism-based. The procedure, abridged:
as §1
(In general: Dilution methods test growth across graded concentrations, often in twofold steps.)

A further assay deals with Cryptococcus neoformans. The assay is described as follows: Antimicrobial activity against Cryptococcus neoformans ATCC 90112 at 64 ug/ml by broth microdilution assay. The assay is classed as functional, organism-based. The method in brief: as §1
In a further assay the test system is Micrococcus luteus. The assay is described as follows: Antimicrobial activity against Micrococcus luteus Presque Isle 456 at 64 ug/ml by broth microdilution assay. The assay is classed as functional, organism-based. The method in brief:
as §1

The next assay has as its system Enterobacter cloacae. Put plainly: Antimicrobial activity against Enterobacter cloacae ATCC 13047 at 64 ug/ml by broth microdilution assay. The class given is functional, organism-based. The method in brief: as §1
In the next assay the test system is Escherichia coli. Put plainly: Antimicrobial activity against Escherichia coli ATCC 25922 at 64 ug/ml by broth microdilution assay. The assay is classed as functional, organism-based. The method in brief: as §1
Assay [1] deals with Stenotrophomonas maltophilia. The assay is described as follows: Antimicrobial activity against Stenotrophomonas maltophilia ATCC 13637 at 64 ug/ml by broth microdilution assay. The assay is classed as functional, organism-based. The procedure, abridged: as §1
A further assay concerns Enterococcus faecalis. The assay is described as follows: Antimicrobial activity against Enterococcus faecalis ATCC 29212 at 64 ug/ml by broth microdilution assay. The class given is functional, organism-based. The method in brief:
as §1

The next assay deals with P388. The assay is described as follows: Antitumor activity against mouse P388 cells after 48 hrs by Sulforhodamine B. The class given is functional. To be noted: P388, 48 h, read-out: ED50 (the source's name).

In brackets after ≈: the same amount, converted by molar mass. Activity calls are given as the source filed them. No cut-off for these calls is given here.

For `C=C1[C@H](O)[C@H]2C[C@](C)(CO)CC2=C(C)C12CC2`, the outcome with Candida albicans, in the assay with Staphylococcus aureus, in the assay with Cryptococcus neoformans, in the assay on Micrococcus luteus, in the assay on Enterobacter cloacae and in the assay on Escherichia coli was inactive. For the same molecule, the outcome (in [1]; in the assay with Enterococcus faecalis) was inactive.

Regarding `CC1(C)C[C@H]2[C@H](O)C(CO)=C3[C@H](O)C[C@]3(C)[C@H]2C1`, the outcome in the assay with Candida albicans, in the assay on Staphylococcus aureus, in the assay on Cryptococcus neoformans, with Micrococcus luteus, with Enterobacter cloacae and with Escherichia coli was inactive. In addition, the result (in [1]; with Enterococcus faecalis) was inactive.

With `C/C(C=O)=C1/CC[C@@]1(C)[C@@H]1C[C@](C)(CO)C[C@H]1O`, the result in the assay with Candida albicans, in the assay on Staphylococcus aureus, with Cryptococcus neoformans, in the assay with Micrococcus luteus, with Enterobacter cloacae and in the assay on Escherichia coli was inactive. The outcome (in assay [1]; in the assay on Enterococcus faecalis) was inactive. Further, the EC50 in the assay with P388 came to 5.3 µg/mL (≈ 21 µM).
